Paper PMC5901702 (Journal of biomolecular screening, 2012)

How the values were obtained:
yeast Ste24p = target: T1, yeast Ste24p (Saccharomyces cerevisiae, UniProt P47154); assay: Target specificity: Ste24p activity; assay type: biochemical; conditions: 100 µM compound; relative to DMSO control = 100%
T1 sequence (P47154 1-453): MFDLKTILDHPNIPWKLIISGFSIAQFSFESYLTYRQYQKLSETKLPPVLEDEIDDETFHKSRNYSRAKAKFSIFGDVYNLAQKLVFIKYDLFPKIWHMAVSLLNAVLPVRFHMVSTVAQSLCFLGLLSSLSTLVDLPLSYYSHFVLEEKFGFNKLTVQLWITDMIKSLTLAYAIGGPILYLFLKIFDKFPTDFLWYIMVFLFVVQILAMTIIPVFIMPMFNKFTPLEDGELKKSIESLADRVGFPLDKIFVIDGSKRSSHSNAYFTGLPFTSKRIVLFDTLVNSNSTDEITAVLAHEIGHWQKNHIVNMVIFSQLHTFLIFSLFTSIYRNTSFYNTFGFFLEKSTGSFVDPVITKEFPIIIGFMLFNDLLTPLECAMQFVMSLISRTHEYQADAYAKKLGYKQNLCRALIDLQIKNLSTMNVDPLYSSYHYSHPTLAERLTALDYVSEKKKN
Outline: (§1)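 Yeast-derived microsomes (250 µg/mL) enriched for Rce1p or Ste24p were preincubated 10 min with 100 µM compound. They were assayed with an internally quenched fluorogenic farnesylated K-Ras C-terminus–based peptide, read at 320/420 nm ex/em. Rates were in triplicate, normalized by trypsin/pronase complete digestion, and expressed relative to DMSO control (100%).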

bovine trypsin = target: T2, bovine trypsin (Bos taurus, UniProt P00760); assay: Target specificity: trypsin activity with a-factor–based peptide; assay type: biochemical; conditions: 100 µM compound; relative to DMSO control = 100%
T2 sequence (P00760 24-246): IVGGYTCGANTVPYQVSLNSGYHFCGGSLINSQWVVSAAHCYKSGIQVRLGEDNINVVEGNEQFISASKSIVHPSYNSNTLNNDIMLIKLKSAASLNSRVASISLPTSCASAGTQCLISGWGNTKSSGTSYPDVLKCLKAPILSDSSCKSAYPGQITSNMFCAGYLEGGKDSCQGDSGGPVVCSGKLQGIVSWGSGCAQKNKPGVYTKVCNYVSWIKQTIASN
Outline: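 Single-dose specificity assay with a-factor–based fluorogenic peptide (50 µM) in 0.1 M KPi pH 7.6. Ste23p was used at 10 µg/mL and 30 °C; trypsin and pronase E at 0.5 µg/mL each under the 37 °C HTS conditions. Enzymes were preincubated 10 min with 100 µM compound. Triplicate rates were normalized by trypsin/pronase full digestion and given relative to DMSO control (100%).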

rat IDE [1] = target: T3, rat IDE (Rattus norvegicus, UniProt P35559); assay: a-Factor production bioassay; assay type: cell-based; conditions: 72 h, relative to DMSO-treated control
T3 sequence (P35559 1-1019): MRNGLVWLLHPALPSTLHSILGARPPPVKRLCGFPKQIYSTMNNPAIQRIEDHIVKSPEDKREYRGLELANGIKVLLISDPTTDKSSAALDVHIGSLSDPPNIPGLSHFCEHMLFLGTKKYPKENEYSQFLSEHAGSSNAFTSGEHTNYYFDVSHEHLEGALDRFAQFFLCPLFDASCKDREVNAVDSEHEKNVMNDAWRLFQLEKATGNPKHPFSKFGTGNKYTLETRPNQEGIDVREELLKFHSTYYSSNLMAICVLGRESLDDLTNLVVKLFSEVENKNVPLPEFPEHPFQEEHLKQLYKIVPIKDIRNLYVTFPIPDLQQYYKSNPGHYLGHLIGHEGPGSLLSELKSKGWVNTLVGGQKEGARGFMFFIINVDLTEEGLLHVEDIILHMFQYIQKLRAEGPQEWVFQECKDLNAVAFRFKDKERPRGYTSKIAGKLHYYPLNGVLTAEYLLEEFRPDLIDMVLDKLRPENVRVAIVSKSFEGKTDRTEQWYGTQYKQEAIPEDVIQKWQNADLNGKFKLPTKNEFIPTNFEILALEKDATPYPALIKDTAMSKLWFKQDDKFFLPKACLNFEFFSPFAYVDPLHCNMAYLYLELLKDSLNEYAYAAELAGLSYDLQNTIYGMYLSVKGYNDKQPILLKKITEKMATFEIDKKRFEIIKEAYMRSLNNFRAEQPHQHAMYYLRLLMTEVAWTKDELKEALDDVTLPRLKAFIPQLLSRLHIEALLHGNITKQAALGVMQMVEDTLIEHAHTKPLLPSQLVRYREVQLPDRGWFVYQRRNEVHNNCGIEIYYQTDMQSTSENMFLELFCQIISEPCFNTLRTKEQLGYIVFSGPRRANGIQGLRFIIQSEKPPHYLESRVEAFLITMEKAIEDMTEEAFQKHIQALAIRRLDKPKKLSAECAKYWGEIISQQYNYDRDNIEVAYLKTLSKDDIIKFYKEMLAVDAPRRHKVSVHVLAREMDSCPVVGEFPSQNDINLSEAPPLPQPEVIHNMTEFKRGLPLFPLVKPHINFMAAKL

yeast Rce1p = target: T4, yeast Rce1p (Saccharomyces cerevisiae, UniProt Q03530); assay: Target specificity: Rce1p activity; assay type: biochemical; conditions: 100 µM compound; relative to DMSO control = 100%
T4 sequence (Q03530 1-315): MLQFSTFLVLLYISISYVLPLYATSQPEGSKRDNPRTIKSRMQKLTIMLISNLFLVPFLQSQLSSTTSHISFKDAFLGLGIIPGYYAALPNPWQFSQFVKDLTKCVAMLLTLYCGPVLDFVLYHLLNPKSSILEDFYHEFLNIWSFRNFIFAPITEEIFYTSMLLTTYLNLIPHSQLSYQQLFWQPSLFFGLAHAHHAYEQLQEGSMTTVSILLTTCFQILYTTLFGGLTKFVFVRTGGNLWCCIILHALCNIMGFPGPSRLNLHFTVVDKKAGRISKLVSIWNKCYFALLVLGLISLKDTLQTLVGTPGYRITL
Outline: as §1

rat IDE [2] = target: T3, rat IDE; assay: Native PAGE mobility shift of rat IDE; assay type: binding; conditions: 100 µM compound; 60 min at 37 °C
Outline: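 Rat IDE was preincubated 60 min at 37 °C with compound (100 µM) or ATP (3 mM). It was mixed 1:1 with 2× native sample buffer (0.6 M Tris-HCl pH 6.8, 20% glycerol, bromophenol blue), run on 10% native PAGE at 4 °C and silver-stained.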

rat IDE [3] = target: T3, rat IDE; assay: ATP effect on rat IDE activity and activators; assay type: biochemical; conditions: Tris/BSA, 1 mM ATP
Outline: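 Rat IDE (87.7 nM) with 50 µM a-factor–based internally quenched fluorogenic substrate in 50 mM Tris pH 7.5 containing BSA and 1 mM ATP. Compounds were used at optimal levels taken from Tris/BSA dose-response curves. ATP titration (0–10 mM) was also run in 0.1 M KPi pH 7.6 or Tris/BSA. Activity is % of water- or DMSO-treated control, n = 4.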

rat IDE [4] = target: T3, rat IDE; assay: Insulin competition with a-factor–based substrate on rat IDE; assay type: biochemical; conditions: 100 µM compound; […] (IC50) insulin; 0.1 M KPi

SMILES | % Activity Ste24p (yeast Ste24p) | % Activity Trypsin (bovine trypsin) | IDE-mediated a-factor production in vivo (rat IDE [1]; 50 µM compound) | % Activity Rce1p (yeast Rce1p) | native PAGE mobility shift of IDE (rat IDE [2]) | IDE-mediated a-factor production in vivo (rat IDE [1]; 100 µM compound) | activation over the ATP-only condition (rat IDE [3]; compound 125 µM) | ability to stimulate IDE activity in presence of insulin (rat IDE [4]) | IDE-mediated a-factor production in vivo (rat IDE [1]; 12.5 µM compound) | % activity relative to ATP-only condition (rat IDE [3]; compound 500 µM) | IDE-mediated a-factor production in vivo (rat IDE [1]; 25 µM compound)
O=C(CCN1CC2CCC(CC2)C1)c1cccs1 [Compound 6] | 98.6 ± 9.9% | 111.5 ± 2.8% | enhanced a-factor production in vivo | 90.1 ± 1.0% | noticeable shift |  |  |  |  |  | 
O=S(=O)(O)c1cc(O)c2c(O)c(N=Nc3cccc4ccccc34)c(S(=O)(=O)O)cc2c1 [Compound 3] |  | 99.3 ± 2.2% |  |  | did not reveal a mobility shift | enhanced a-factor production in vivo | approximately 25% | retained their ability to stimulate IDE activity |  |  | 
O=C(O)c1ccc(Oc2nc3ccccc3s2)cc1 [Compound 7] | 92.8 ± 13.1% | 111.0 ± 1.2% |  | 89.6 ± 2.4% |  | reduced the yield of a-factor produced |  | retained their ability to stimulate IDE activity |  |  | 
O=S(=O)(O)CCCc1cccc2ccccc12 [Compound 1] | 97.2 ± 12.7% | 94.2 ± 0.3% |  | 89.7 ± 3.8% |  |  |  | retained their ability to stimulate IDE activity |  |  | 
Nc1nc(SCc2ccccc2Cl)cc(C(=O)O)n1 [Compound 5] | 131.4 ± 18.8% | 94.3 ± 5.4% |  | 101.2 ± 11.0% |  |  |  | retained their ability to stimulate IDE activity | enhanced a-factor production in vivo | > 250% | 
O=[N+]([O-])/C=C/c1cc2ccccc2[nH]1 [Compound 8] | 89.2 ± 10.7% | 101.8 ± 1.8% |  |  | noticeable shift |  |  |  |  |  | enhanced a-factor production in vivo
Cn1ncc2c(NCCc3ccccc3)nc(Cl)nc21 [Compound 2] | 93.0 ± 6.8% | 115.1 ± 3.9% |  | 83.2 ± 3.4% |  | reduced the yield of a-factor produced |  |  |  |  | 
